{"source": "paper PMC7004521", "about": "(Cancer Science, 2019)", "key": {"[1]": {"assay": "End of treatment / discontinuation reasons", "assay_type": "in vivo, human", "settings": "dose‐expansion part, six of 38 patients"}, "MET [2]": {"system": "MET", "settings": "cellular assays; cited from earlier work"}, "[3]": {"assay": "Dose-limiting toxicities, MTD and RP2D determination", "assay_type": "in vivo, human"}, "MET [4]": {"system": "MET", "settings": "biochemical assays; cited from earlier work"}, "advanced solid tumors": {"system": "advanced solid tumors", "settings": "Japanese patients with advanced solid tumors; cited from earlier work"}, "Plasma pharmacokinetics": {"assay": "Plasma pharmacokinetics", "assay_type": "in vivo, human", "method_in_brief": "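Capsules (100–600 mg bid) or tablets (400 mg bid) were given orally. In escalation, plasma was drawn pre-dose and at 0.5, 1, 2, 4, 6 and 8 h on cycle 1 days 1 and 15, plus pre-dose on C1D2, C1D16, C2D1 and C3D1. In expansion, non-NSCLC patients had the C1D15 profile plus pre-dose samples. Analysis was validated LC-MS/MS (LLOQ 1 ng/mL) with noncompartmental parameters.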"}, "other kinases": {"system": "other kinases", "settings": "large panels of biochemical and binding assays; cited from earlier work"}, "MET‐dependent tumors": {"system": "MET‐dependent tumors", "settings": "tolerable doses; animal models incl. NSCLC, HCC, GBM; cited from earlier work"}, "[5]": {"system": "MET‐dysregulated advanced solid tumors", "assay": "Best overall response according to investigator", "assay_type": "in vivo, human", "method_in_brief": "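Patients with MET-dysregulated advanced solid tumours took oral twice-daily doses in 28-day cycles: 100–600 mg capsules or 400 mg tablets in escalation, and 600 mg capsules or 400 mg tablets in expansion. Tumours were assessed by CT, or by contrast MRI for GBM or when CT was contraindicated. Response was judged by the investigator per RECIST v1.0 (the ORR endpoint is defined per v1.1), or MacDonald criteria for GBM.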"}, "c‐MET phosphorylation": {"system": "c‐MET phosphorylation", "settings": "read-out: EC90 (90% inhibition of c‐MET phosphorylation); total concentration; c‐MET‐dependent mouse tumor models; cited from earlier work"}, "[6]": {"settings": "dose‐expansion cohorts, N = 18 evaluable"}, "[7]": {"settings": "escalation 400 mg bid tablet n=5"}, "[8]": {"settings": "expansion RP2D gastric cancer n=9"}, "[9]": {"settings": "expansion RP2D other indications n=18"}}, "note": "pIC50: −log10 of the molar value. Entries after “also recorded” stand apart in the source; their conditions may differ. Like-named read-outs stand apart in the source and are kept apart here.", "data": [{"smiles": "CNC(=O)c1ccc(-c2cnc3ncc(Cc4ccc5ncccc5c4)n3n2)cc1F", "note": "[capmatinib]", "values": [{"measurement": "patients discontinued as a result of AE", "setting": "[1]", "value": 16, "unit": "%"}, {"measurement": "pIC50", "setting": "MET [2]", "value": "~9.00"}, {"measurement": "posterior probability of excessive toxicity (BLRM)", "setting": "[3]; 600 mg bid dose level, dose‐escalation phase", "value": 20.1, "unit": "%"}, {"measurement": "MTD", "setting": "[3]; up to 600 mg bid capsules", "value": "not reached"}, {"measurement": "pIC50", "setting": "MET [4]", "value": 9.89}, {"measurement": "best overall response stable disease", "setting": "advanced solid tumors", "value": 18.2, "unit": "%"}, {"measurement": "drug accumulation following multiple doses", "setting": "Plasma pharmacokinetics; 400 mg bid tablets", "value": "Limited drug accumulation"}, {"measurement": "Racc (accumulation ratio), Mean (SD)", "setting": "Plasma pharmacokinetics; Cycle 1 Day 15, 100 mg bid n=3", "value": "1.54 (0.786)"}, {"measurement": "Racc (accumulation ratio), Mean (SD)", "setting": "Plasma pharmacokinetics; Cycle 1 Day 15, 200 mg bid n=5", "value": "1.36 (0.869)"}, {"measurement": "Racc (accumulation ratio), Mean (SD)", "setting": "Plasma pharmacokinetics; Cycle 1 Day 15, 250 mg bid n=3", "value": "1.08 (0.443)"}, {"measurement": "Racc (accumulation ratio), Mean (SD)", "setting": "Plasma pharmacokinetics; Cycle 1 Day 15, 350 mg bid n=3", "value": "1.38 (0.614)"}, {"measurement": "Racc (accumulation ratio), Mean (SD)", "setting": "Plasma pharmacokinetics; Cycle 1 Day 15, 400 mg bid tablet n=5", "value": "1.09 (0.408)"}, {"measurement": "Racc (accumulation ratio), Mean (SD)", "setting": "Plasma pharmacokinetics; Cycle 1 Day 15, 450 mg bid n=5", "value": "2.36 (1.75)"}, {"measurement": "Racc (accumulation ratio), Mean (SD)", "setting": "Plasma pharmacokinetics; Cycle 1 Day 15, 600 mg bid n=15", "value": "2.07 (0.848)"}, {"measurement": "drug accumulation ratio following multiple doses", "setting": "Plasma pharmacokinetics; capsules", "value": "one‐ to twofold"}, {"measurement": "drug accumulation following multiple doses", "setting": "Plasma pharmacokinetics; capsules 450 and 600 mg bid", "value": "ca. twofold"}, {"measurement": "dose proportionality of steady‐state AUCtau and Cmax", "setting": "Plasma pharmacokinetics; capsules, 100 to 600 mg bid", "value": "generally dose proportional"}, {"measurement": "mean exposure, tablet 400 mg bid versus capsules 600 mg bid", "setting": "Plasma pharmacokinetics; steady state", "value": "comparable mean exposure"}, {"measurement": "Cmax, Mean (SD)", "setting": "Plasma pharmacokinetics; steady state, Cycle 1 Day 15, 200 mg bid n=5", "value": "2500 (856) ng/mL"}, {"measurement": "Tmax, Median", "setting": "Plasma pharmacokinetics; steady state, Cycle 1 Day 15, 250 mg bid n=3", "value": 1.00, "unit": "h"}, {"measurement": "Tmax, Median", "setting": "Plasma pharmacokinetics; steady state, Cycle 1 Day 15, 400 mg bid tablet n=8", "value": 2.02, "unit": "h"}, {"measurement": "selectivity versus other kinases", "setting": "other kinases", "value": "highly selective versus other kinases"}, {"measurement": "effect on MET‐dependent tumors", "setting": "MET‐dependent tumors", "value": "regression of MET‐dependent tumors"}, {"measurement": "Best overall response: Complete response", "setting": "[5]; all escalations N=38", "value": "0 n (%)"}, {"measurement": "Best overall response: Partial response", "setting": "[5]; all escalations N=38", "value": "0 n (%)"}, {"measurement": "Best overall response: Progressive disease", "setting": "[5]; all escalations N=38", "value": "25 (66) n (%)"}, {"measurement": "Best overall response: Unknown", "setting": "[5]; all escalations N=38", "value": "3 (5) n (%)"}, {"measurement": "Best overall response: Complete response", "setting": "[5]; all expansions RP2D N=38", "value": "0 n (%)"}, {"measurement": "Best overall response: Partial response", "setting": "[5]; all expansions RP2D N=38", "value": "0 n (%)"}, {"measurement": "tumor shrinkage", "setting": "[5]; dose escalation, 450 mg bid capsule, colon cancer and HCC", "value": "tumor shrinkage was observed in two patients; also recorded: tumor shrinkage was observed for two patients"}, {"measurement": "patients with best percentage change from baseline in sum of tumor diameters <0", "setting": "[5]; [6]", "value": 7, "unit": "n"}, {"measurement": "patients with best percentage change from baseline in sum of tumor diameters >0", "setting": "[5]; [6]", "value": 11, "unit": "n"}, {"measurement": "Best overall response: Complete response", "setting": "[5]; escalation 100 mg bid n=4", "value": "0 n (%)"}, {"measurement": "Best overall response: Partial response", "setting": "[5]; escalation 100 mg bid n=4", "value": "0 n (%)"}, {"measurement": "Best overall response: Progressive disease", "setting": "[5]; escalation 100 mg bid n=4", "value": "2 (50) n (%)"}, {"measurement": "Best overall response: Stable disease", "setting": "[5]; escalation 100 mg bid n=4", "value": "2 (50) n (%)"}, {"measurement": "Best overall response: Unknown", "setting": "[5]; escalation 100 mg bid n=4", "value": "0 n (%)"}, {"measurement": "Best overall response: Complete response", "setting": "[5]; escalation 200 mg bid n=5", "value": "0 n (%)"}, {"measurement": "Best overall response: Partial response", "setting": "[5]; escalation 200 mg bid n=5", "value": "0 n (%)"}, {"measurement": "Best overall response: Progressive disease", "setting": "[5]; escalation 200 mg bid n=5", "value": "4 (80) n (%)"}, {"measurement": "Best overall response: Stable disease", "setting": "[5]; escalation 200 mg bid n=5", "value": "1 (20) n (%)"}, {"measurement": "Best overall response: Unknown", "setting": "[5]; escalation 200 mg bid n=5", "value": "0 n (%)"}, {"measurement": "Best overall response: Complete response", "setting": "[5]; escalation 250 mg bid n=4", "value": "0 n (%)"}, {"measurement": "Best overall response: Partial response", "setting": "[5]; escalation 250 mg bid n=4", "value": "0 n (%)"}, {"measurement": "Best overall response: Stable disease", "setting": "[5]; escalation 250 mg bid n=4", "value": "1 (25) n (%)"}, {"measurement": "Best overall response: Unknown", "setting": "[5]; escalation 250 mg bid n=4", "value": "1 (25) n (%)"}, {"measurement": "Best overall response: Complete response", "setting": "[5]; escalation 350 mg bid n=3", "value": "0 n (%)"}, {"measurement": "Best overall response: Partial response", "setting": "[5]; escalation 350 mg bid n=3", "value": "0 n (%)"}, {"measurement": "Best overall response: Progressive disease", "setting": "[5]; escalation 350 mg bid n=3", "value": "2 (67) n (%)"}, {"measurement": "Best overall response: Stable disease", "setting": "[5]; escalation 350 mg bid n=3", "value": "1 (33) n (%)"}, {"measurement": "Best overall response: Unknown", "setting": "[5]; escalation 350 mg bid n=3", "value": "0 n (%)"}, {"measurement": "Best overall response: Complete response", "setting": "[5]; [7]", "value": "0 n (%)"}, {"measurement": "Best overall response: Partial response", "setting": "[5]; [7]", "value": "0 n (%)"}, {"measurement": "Best overall response: Progressive disease", "setting": "[5]; [7]", "value": "3 (60) n (%)"}, {"measurement": "Best overall response: Stable disease", "setting": "[5]; [7]", "value": "2 (40) n (%)"}, {"measurement": "Best overall response: Unknown", "setting": "[5]; [7]", "value": "0 n (%)"}, {"measurement": "Best overall response: Complete response", "setting": "[5]; escalation 450 mg bid n=9", "value": "0 n (%)"}, {"measurement": "Best overall response: Partial response", "setting": "[5]; escalation 450 mg bid n=9", "value": "0 n (%)"}, {"measurement": "Best overall response: Progressive disease", "setting": "[5]; escalation 450 mg bid n=9", "value": "6 (67) n (%)"}, {"measurement": "Best overall response: Stable disease", "setting": "[5]; escalation 450 mg bid n=9", "value": "2 (22) n (%)"}, {"measurement": "Best overall response: Unknown", "setting": "[5]; escalation 450 mg bid n=9", "value": "1 (11) n (%)"}, {"measurement": "Best overall response: Complete response", "setting": "[5]; escalation 600 mg bid n=8", "value": "0 n (%)"}, {"measurement": "Best overall response: Partial response", "setting": "[5]; escalation 600 mg bid n=8", "value": "0 n (%)"}, {"measurement": "Best overall response: Progressive disease", "setting": "[5]; escalation 600 mg bid n=8", "value": "6 (75) n (%)"}, {"measurement": "Best overall response: Stable disease", "setting": "[5]; escalation 600 mg bid n=8", "value": "1 (13) n (%)"}, {"measurement": "Best overall response: Unknown", "setting": "[5]; escalation 600 mg bid n=8", "value": "1 (13) n (%)"}, {"measurement": "Best overall response: Complete response", "setting": "[5]; expansion RP2D HCC n=11", "value": "0 n (%)"}, {"measurement": "Best overall response: Partial response", "setting": "[5]; expansion RP2D HCC n=11", "value": "0 n (%)"}, {"measurement": "Best overall response: Progressive disease", "setting": "[5]; expansion RP2D HCC n=11", "value": "1 (9.1) n (%)"}, {"measurement": "Best overall response: Stable disease", "setting": "[5]; expansion RP2D HCC n=11", "value": "5 (46) n (%)"}, {"measurement": "Best overall response: Unknown", "setting": "[5]; expansion RP2D HCC n=11", "value": "5 (46) n (%)"}, {"measurement": "Best overall response: Complete response", "setting": "[5]; [8]", "value": "0 n (%)"}, {"measurement": "Best overall response: Partial response", "setting": "[5]; [8]", "value": "0 n (%)"}, {"measurement": "Best overall response: Progressive disease", "setting": "[5]; [8]", "value": "3 (33) n (%)"}, {"measurement": "Best overall response: Stable disease", "setting": "[5]; [8]", "value": "2 (22) n (%)"}, {"measurement": "Best overall response: Unknown", "setting": "[5]; [8]", "value": "4 (44) n (%)"}, {"measurement": "Best overall response: Complete response", "setting": "[5]; [9]", "value": "0 n (%)"}, {"measurement": "Best overall response: Partial response", "setting": "[5]; [9]", "value": "0 n (%)"}, {"measurement": "Best overall response: Progressive disease", "setting": "[5]; [9]", "value": "9 (50) n (%)"}, {"measurement": "Best overall response: Stable disease", "setting": "[5]; [9]", "value": "5 (28) n (%)"}, {"measurement": "Best overall response: Unknown", "setting": "[5]; [9]", "value": "4 (22) n (%)"}, {"measurement": "stable disease", "setting": "[5]; expansion, other advanced solid tumor types, five of 18 patients", "value": 28, "unit": "%"}, {"measurement": "tumor reduction in patients with GCN ≥6", "setting": "[5]; expansion, two other solid tumor patients", "value": "substantial tumor reduction"}, {"measurement": "EC90", "setting": "c‐MET phosphorylation", "value": "~71", "unit": "nM"}]}]}
